Screening results: PubChem BioAssay, NMMLSC
Most compounds without a hit are left out; they make up all but 0.9% or so of the library.
RGS7-Gao – modulates binding of RGS7 to human Galphao. P09471. Multiplexed bead flow cytometry; actives lie on both sides. binding response (% of control), % at 10 µM. 220,000 compounds, 0.35% hits. AID 1439; in the data active means binding response below about 49% or above about 150%; inconclusive means no clear call, values can overlap the other calls; inactive means in between;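 further: fluorescent Galphao held in activated GDP-AlF4 state binding bead-coupled RGS7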
ABCB1 block – human ABCB1 inhibition, ABCG2 as counter-screen; P08183; CCRF-Adr cells, JC-1 efflux, flow cytometry; inhibition, % at 6.6 µM; 190,000 compounds, 0.067% hits; AID 1326; in the data active means inhibition above about 40%;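 further: 0% = vehicle and 100% = reference inhibitor; higher value means more JC-1 retained so stronger ABCB1 efflux block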
RGS16-Gao HTS – regulators of human RGS16-Galphao interaction; 220,000 compounds, 0.38% hits; O15492+P09471; bead-based flow cytometry RGS16-Galphao binding, fluorescence; actives lie on both sides; binding response (% of control), % at 10 µM; AID 1441;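 further: Galphao activated by GDP with aluminum fluoride before binding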
RGS8-Gao reg – modulates binding of RGS8 to human Galphao; response (percent of control binding), % at 10 µM; 220,000 compounds, 0.34% hits; multiplexed bead flow cytometry; actives lie on both sides; P09471; in the data active means response below about 60% or above about 140%; inactive means in between;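 further: Galphao activated as the GDP aluminium fluoride complex binding bead-coupled RGS8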
RGS4-Gao reg – human RGS4-Galphao interaction regulation | P09471 | Multiplexed bead flow cytometry, RGS4-Galphao binding; actives lie on both sides | binding response (% of control), % at 10 µM | 220,000 compounds, 0.33% hits | AID 1415; in the data active means binding response below about 49% or above about 150%; inactive means in between;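 further: fluorescent Galphao activated with aluminum fluoride binding bead-coupled RGS4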
ABCG2 inh – inhibitors of human ABCG2 transporter, ABCB1 counter-screen | Q9UNQ0 | IgMXP3 cells, JC-1 efflux, flow cytometry | inhibition, % at 6.6 µM | 190,000 compounds, 0.1% hits | AID 1325;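 active means inhibition above 80%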;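 further: 0% = DMSO and 100% = nicardipine control wells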
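Test system: IgMXP3 cells (ABCG2) mixed with DDAO far-red-labelled CCRF-Adr cells (ABCB1). Reagent: JC-1 transporter substrate. Compound dosing: single test compound dose, 6.6 µM final. Times: 10 min compound exposure, 25 °C. Detection: flow cytometry of retained JC-1 fluorescence. Read-out basis: efflux inhibition in percent versus controls. Controls: nicardipine and DMSO wells.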
RGS4-Gao HTS – RGS4-Galphao interaction regulator (human); shares compounds with RGS16-Gao HTS; multiplexed bead flow cytometry, RGS–Galpha-o binding; RGS4–Galpha-o binding response, % at 10 µM; 1,600 compounds, 99% hits;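 further: fluorescently labeled Galpha-o bound to GDP with aluminium fluoride binding biotinylated RGS beads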
Target sequence (P09471 whole entry, looked up): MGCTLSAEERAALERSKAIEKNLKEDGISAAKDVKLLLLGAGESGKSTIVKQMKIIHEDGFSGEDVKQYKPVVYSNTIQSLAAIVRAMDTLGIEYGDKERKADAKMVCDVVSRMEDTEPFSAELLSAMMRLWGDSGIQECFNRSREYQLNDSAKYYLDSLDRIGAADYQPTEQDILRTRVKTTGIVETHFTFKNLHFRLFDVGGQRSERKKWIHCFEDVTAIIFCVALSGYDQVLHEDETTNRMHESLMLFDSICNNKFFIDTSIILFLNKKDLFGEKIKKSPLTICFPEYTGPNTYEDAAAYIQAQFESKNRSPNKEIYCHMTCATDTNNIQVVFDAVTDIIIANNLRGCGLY
Target sequence (P49798 whole entry, looked up): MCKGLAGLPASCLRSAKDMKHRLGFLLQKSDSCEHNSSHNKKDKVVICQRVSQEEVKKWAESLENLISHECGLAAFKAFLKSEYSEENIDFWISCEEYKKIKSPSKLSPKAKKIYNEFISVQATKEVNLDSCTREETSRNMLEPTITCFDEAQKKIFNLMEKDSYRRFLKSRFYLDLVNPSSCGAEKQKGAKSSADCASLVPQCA
Biotin-avidin – interferes with biotinylated probe binding to avidin beads; shares compounds with RGS16-Gao HTS; streptavidin beads, fluorescein-biotin binding, flow cytometry; inhibition, % at 10 µM; 1,700 tested, under 10 active;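 active means inhibition above 50%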;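 further: median green fluorescence of gated singlet beads compared with DMSO control wells; 0% = DMSO wells and 100% = complete loss of bead fluorescence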
RGS8-Gao single – RGS8-Galphao interaction regulation, single point confirmation; shares compounds with RGS16-Gao HTS; bead-based flow cytometry RGS8-Galphao binding, fluorescence; actives lie on both sides; binding response (% of control), % at 10 µM; 1,700 compounds, 3% hits; AID 1836; in the data active means binding response below about 72% or above about 130%; inactive means in between;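 further: Galphao activated as GDP AlF4 complex before binding bead RGS8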
RGS7-Gao confirm – confirmation of regulators of human RGS7-Galphao interaction | response (percent of control binding), % at 10 µM | bead-based flow cytometry RGS7-Galphao binding; actives lie on both sides | shares compounds with RGS16-Gao HTS | 1,700 compounds, 7.8% hits; in the data active means response below about 75% or above about 130%; inactive means in between;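 further: fluorescent Galphao activated with GDP and aluminum fluoride binding bead-coupled RGS7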
RGS16-Gao single – RGS16-Galphao interaction regulation, single point confirmation | shares compounds with RGS16-Gao HTS | bead-based flow cytometry, RGS16-Galphao binding; actives lie on both sides | response (% of control binding), % at 10 µM | 1,700 compounds, 4% hits; in the data active means response below about 74% or above about 130%; inactive means in between;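 further: Galphao activated as the GDP aluminium fluoride complex binding bead-coupled RGS16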
RGS4-Gao single – confirmation of regulators of human RGS4-Galphao interaction. shares compounds with RGS16-Gao HTS. RGS4-Galphao binding, multiplexed bead flow cytometry; actives lie on both sides. binding response (% of control), % at 10 µM. 1,700 compounds, 4% hits. AID 1840; in the data active means binding response below about 74% or above about 130%; inactive means in between
RGS19-Gao conf – confirmation of regulators of human RGS19-Galphao interaction; shares compounds with RGS16-Gao HTS; bead-based flow cytometry RGS19-Galphao binding; actives lie on both sides; response (percent of control binding), % at 10 µM; 1,700 compounds, 5% hits; AID 1841; in the data active means response below about 50% or above about 160%; inactive means in between;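 further: 100% = no compound control and 0% = blank background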
Numbers without * were called inactive; ? = inconclusive; . = no result given; [ ] = dose if it differs, or a comment. Unless noted, how the calls were made is not given here.

SMILES	RGS7-Gao	ABCB1 block	RGS16-Gao HTS	RGS8-Gao reg	RGS4-Gao reg	ABCG2 inh	RGS4-Gao HTS	Biotin-avidin	RGS8-Gao single	RGS7-Gao confirm	RGS16-Gao single	RGS4-Gao single	RGS19-Gao conf
c1ccc(-c2nnsc2-c2nc3ccccc3[nH]2)cc1	62.0	0.1	98.5	55.5*	84.4	0.6	84.4*	-1.2	105.9	106.6	104.1	106.7	100.3
CSC(=Nc1ccc(Cl)cc1)N[n+]1ccccc1	99.6	0.7	37.4	85.9	105.3	2.1	.	.	.	.	.	.	.
O=C(Nc1cccc2ncccc12)c1ccc(Br)c([N+](=O)[O-])c1	121.4	1.0	246.1	150.5*[activator]	120.3	25.8	120.3*	0.9	104.2	100.6	101.3	103.7	101.5
CSc1nnnn1-c1c(C)cccc1C	?	.	99.6	101.3	99.2	.	.	.	.	.	.	.	.
O=C(NCc1nnc(SCC(=O)N2CCCc3ccccc32)o1)c1c(F)cccc1Cl	94.4	0.6	93.5	97.3	93.2	2.1	.	.	.	.	.	.	.
CCOc1ccc(S(=O)(=O)NC2CCCCCC2)cc1	34.7*	0.6	38.2	49.9*	45.9*	1.7	.	-0.6	114.3	104.5	123.4	102.8	121.1
O=C(Nc1ccc2c(c1)OCO2)N1CCN(c2ccccc2Cl)CC1	99.0	0.3	99.7	100.0	103.2	1.6	.	.	.	.	.	.	.
CS(=O)(=O)Nc1ccc(C(=O)N2CCCCC2)cc1	91.7	0.0	66.0	92.5	92.0	0.6	.	.	.	.	.	.	.
Cc1ccc(-n2sc3ccccc3c2=O)cc1S(=O)(=O)N1CCCCC1	97.0	-0.1	-11.6	43.1*	74.8	-0.1	74.8*	.	.	.	.	.	.
N#CCN1CCN(CC(=O)c2ccc(Br)cc2)CC1	?	.	96.2	97.0	98.4	.	.	.	.	.	.	.	.
CNC(=S)NNC(=O)c1cccc(N(C)C)c1	105.5	0.3	103.7	102.3	102.3	6.3	.	.	.	.	.	.	.
Cc1sc(N)c(C(=O)c2ccccc2)c1C	253.2*[activator]	-0.1	112.5	86.7	126.5	-0.5	126.5*	1.3	89.6	97.5	88.0	93.9	77.4
COc1ccc(OC)c(-c2csc(NC(=O)c3ccc4c(c3)OCO4)n2)c1	?	-0.6	99.9	98.9	103.2	0.4	.	.	.	.	.	.	.
CS(=O)(=O)c1nc2ccccc2n1Cc1ccccc1	.	1.2	.	.	.	12.0	.	-0.1	99.8	103.1	99.2	104.3	107.7
